Laboratory results as given in article PMC8511113 (European journal of medicinal chemistry, 2021).
“Also recorded” adds a separate entry of the source.

Tests used:
[1] = tested on: MIA-induced cartilage degeneration in rat knee; experiment: MIA rat model of OA via IA dosing, joint histology; format: in vivo, male Sprague Dawley rats
How it was run: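 Cartilage damage was induced in male Sprague Dawley rats with 2 mg MIA in 40 μl, injected into the right knee. On days 5, 12 and 19 after MIA, rats received intra-articular injections (8 per group) of vehicle, test compound (1 mg, saline suspension) or triamcinolone (0.06 mg). Naive rats (5) received no injections. Right knees were taken on day 26 for histology of the MTP, MFC, LTP and LFC surfaces and their mean. Groups were compared with vehicle by one-way ANOVA or Kruskal-Wallis with post-test, significance p<0.05.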

[2] = In-vivo single dose oral rat pharmacokinetics; settings: oral 1 mg/kg, male Lewis rats
How it was run: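 Male Lewis rats, 3 per group, were fasted at least 16 h before dosing, with food returned about 4 h after. A 0.5 mg/mL suspension in 0.5% methylcellulose (400 cps) was given by gavage at 1.0 mg/kg (2 mL/kg). Jugular-catheter blood (K2EDTA) was drawn pre-dose and at 0.25–24 h. Plasma was obtained at 2200xg for 10 min, refrigerated. AUC(0-inf) came from the arithmetic mean concentration–time curve.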

[3] = IA days 5, 12, 19, histology day 26, AQU-019 1 mg, Triamcinolone 0.06 mg
[4] = IA days 5, 12, 19, histology day 26, AQU-019 1 mg
[5] = IA days 5, 12, 19 after MIA, histology day 26, AQU-019 1 mg, significant

| Improvement in AUC(0-infinity) over non-deuterated parent 18 [2] [%] | Increase of AUC(0-t) over non-deuterated parent 18 [2] [%] | Increase of Cmax over non-deuterated parent 18 [2] [%] | SMILES | Reduction of osteophyte scores/measurement vs Vehicle ([1]; IA days 5, 12, 19, day 26, Triamcinolone 0.06 mg, P<0.05) | Reduction of bone resorption, overall mean vs Vehicle ([1]; IA days 5, 12, 19, day 26, Triamcinolone 0.06 mg, significant) [%] | Cartilage degeneration / chondroprotection vs Vehicle (in words) [1, 3] | Cell loss vs Vehicle (in words) ([1]; IA days 5, 12, 19, histology day 26, Triamcinolone 0.06 mg) | Bone resorption vs Vehicle (in words) [1, 4] | Osteophyte scores/measurement vs Vehicle (in words) [1, 4] | Reduction in the mean loss on the LTP and LFC vs Vehicle [1, 5] | Reduction in the mean loss, mean of all surfaces vs Vehicle [1, 5] [%] |
| --- | --- | --- | --- | --- | --- | --- | --- | --- | --- | --- | --- |
|  |  |  | C[C@]12C=CC(=O)C=C1CC[C@H]1[C@@H]3C[C@@H](O)[C@](O)(C(=O)CO)[C@@]3(C)C[C@H](O)[C@@]12F [Triamcinolone, reference compound] | 40–47% | 43 | no reductions in cartilage degeneration | no significant reductions in cell loss |  |  |  |  |
| 64 | 68 | 17 | [2H]C([2H])(NC(=O)c1cc(C(=O)NCc2ccc(F)c(C)c2)ncn1)c1ccc(C(=O)O)cc1 [AQU-019, 4-(Dideutero-{[6-(4-fluoro-3-methyl-benzylcarbamoyl)-pyrimidine-4-carbonyl]-amino}-methyl)-benzoic acid] |  |  | significant chondroprotection |  | trend of reduced resorption compared to Vehicle but was not statistically significant; also recorded: while reduced, was not statistically significant | no reduction in osteophyte measurement; also recorded: comparable to Vehicle control; also recorded: no effect on osteophytes measurement | 21–22% | 16 |
